Experimental data reported in ChEMBL document CHEMBL3286247, “Expansion of Antibacterial Spectrum of Muraymycins toward Pseudomonas aeruginosa” (ACS Med Chem Lett, 2014).
In brackets after ≈: the same amount, converted by molar mass.

Key:
[1] = tested on: Pseudomonas aeruginosa; experiment: Antibacterial activity against Pseudomonas aeruginosa PAO1 assessed as growth inhibition after 20 hrs by microdilution method; format: functional; conditions: PAO1, 20 h
Outline: (§1)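 Broth microdilution per CLSI in cation-adjusted Mueller-Hinton broth, using serial 2-fold compound dilutions. Each strain was inoculated at 5 × 10⁴ CFU per well in 0.1 mL. Plates were incubated at 35 °C for 20 h, and the MIC was then scored.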

[2] = Inhibition of Staphylococcus aureus MraY by fluorescence assay
Outline: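 Purified S. aureus MraY was given UDP-MurNAc-dansylpentapeptide as substrate. Formation of dansylated lipid I was followed by fluorescence enhancement (excitation 355 nm, emission 535 nm).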

[3] = tested on: Pseudomonas aeruginosa; experiment: Antibacterial activity against Pseudomonas aeruginosa YY165 deltamexB mutant assessed as growth inhibition after 20 hrs by microdilution method; format: functional; conditions: YY165, 20 h
Outline: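 Broth microdilution per CLSI in cation-adjusted Mueller–Hinton broth; serial 2-fold compound dilutions inoculated with 5 × 10⁴ CFU per well (0.1 mL), incubated 35 °C for 20 h, then MIC scored. Strain YY165 is a MexB deletion mutant lacking the inner-membrane transporter of the MexAB-OprM efflux system.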

[4] = tested on: Pseudomonas aeruginosa; experiment: Antibacterial activity against Pseudomonas aeruginosa ATCC 25619 assessed as growth inhibition after 20 hrs by microdilution method; format: functional; conditions: ATCC 25619, 20 h; outline: as §1
[5] = tested on: Pseudomonas aeruginosa; experiment: Antibacterial activity against clinical isolate Pseudomonas aeruginosa SR27156 assessed as growth inhibition after 20 hrs by microdilution method; format: functional; conditions: SR27156, 20 h; outline: as §1
[6] = tested on: Pseudomonas aeruginosa; experiment: Antibacterial activity against Pseudomonas aeruginosa ATCC 27853 assessed as growth inhibition after 20 hrs by microdilution method; format: functional; conditions: ATCC 27853, 20 h; outline: as §1

Structure (SMILES)	MIC [1] [µg/mL]	IC50 [2] [nM]	MIC [3] [µg/mL]	MIC [4] [µg/mL]	MIC [5] [µg/mL]	MIC [6] [µg/mL]
CCCCCCCCCCCCCCC[C@H](NC(=O)[C@@H](NC(=O)N[C@H](C(=O)O)C(C)C)[C@@H]1CCNC(=N)N1)C(=O)NCCCN[C@H](C(=O)O)[C@H](O[C@@H]1O[C@H](CN)[C@@H](O)[C@H]1O)[C@H]1O[C@@H](n2ccc(=O)[nH]c2=O)[C@H](O)[C@@H]1O	> 64	1.1	> 64	> 64	> 64	> 64
CCCCCCCCCCCCCCC[C@H](NC(=O)[C@@H](NC(=O)N[C@H](C(=O)O)C(C)C)[C@H]1CCNC(=N)N1)C(=O)NCCCN[C@H](C(=O)O)[C@H](O[C@@H]1O[C@H](CN)[C@@H](O)[C@H]1O)[C@H]1O[C@@H](n2ccc(=O)[nH]c2=O)[C@H](O)[C@@H]1O	> 64	0.8	> 64	> 64	> 64	> 64
CCCCCCCCCCCCCCC[C@H](NC(=O)[C@H](CCCNC(=N)N)NC(=O)N[C@H](C(=O)O)C(C)C)C(=O)NCCCN[C@H](C(=O)O)[C@H](O[C@@H]1O[C@H](CN)[C@@H](O)[C@H]1O)[C@H]1O[C@@H](n2ccc(=O)[nH]c2=O)[C@H](O)[C@@H]1O	> 64	0.7	> 64	> 64	> 64	> 64
CCCCCCCCCCCCCCC[C@H](NC(=O)[C@H](CCCN)NC(=O)N[C@H](C(=O)O)C(C)C)C(=O)NCCCN[C@H](C(=O)O)[C@H](O[C@@H]1O[C@H](CN)[C@@H](O)[C@H]1O)[C@H]1O[C@@H](n2ccc(=O)[nH]c2=O)[C@H](O)[C@@H]1O	> 64	0.8	> 64	> 64	> 64	> 64
CCCCCCCCCCCCCCC[C@H](NC(=O)[C@@H](NC(=O)OCc1ccccc1)[C@@H]1CCNC(=N)N1)C(=O)NCCCN[C@H](C(=O)O)[C@H](O[C@@H]1O[C@H](CN)[C@@H](O)[C@H]1O)[C@H]1O[C@@H](n2ccc(=O)[nH]c2=O)[C@H](O)[C@@H]1O	> 64	4.2	> 64	> 64	> 64	> 64
CCCCCCCCCCCCCCC[C@H](NC(=O)[C@@H](N)[C@@H]1CCNC(=N)N1)C(=O)NCCCN[C@H](C(=O)O)[C@H](O[C@@H]1O[C@H](CN)[C@@H](O)[C@H]1O)[C@H]1O[C@@H](n2ccc(=O)[nH]c2=O)[C@H](O)[C@@H]1O	> 64	2.4	32 (≈ 34.5 µM)	> 64	64 (≈ 69 µM)	> 64
CCCCCCCCCCCCCCC[C@H](NC(=O)[C@@H](N)CCCN)C(=O)NCCCN[C@H](C(=O)O)[C@H](O[C@@H]1O[C@H](CN)[C@@H](O)[C@H]1O)[C@H]1O[C@@H](n2ccc(=O)[nH]c2=O)[C@H](O)[C@@H]1O	64 (≈ 72.1 µM)	3.8	32 (≈ 36.1 µM)	32 (≈ 36.1 µM)	32 (≈ 36.1 µM)	64 (≈ 72.1 µM)
CCCCCCCCCCCCCCC[C@H](NC(=O)[C@@H](N)CCCNC(=N)N)C(=O)NCCCN[C@H](C(=O)O)[C@H](O[C@@H]1O[C@H](CN)[C@@H](O)[C@H]1O)[C@H]1O[C@@H](n2ccc(=O)[nH]c2=O)[C@H](O)[C@@H]1O	16 (≈ 17.2 µM)	2.2	8 (≈ 8.61 µM)	8 (≈ 8.61 µM)	16 (≈ 17.2 µM)	32 (≈ 34.4 µM)
CCCCCCCCCCCCCCC[C@H](NC(=O)[C@@H](N)CCCSC)C(=O)NCCCN[C@H](C(=O)O)[C@H](O[C@@H]1O[C@H](CN)[C@@H](O)[C@H]1O)[C@H]1O[C@@H](n2ccc(=O)[nH]c2=O)[C@H](O)[C@@H]1O	> 64	8.5	16 (≈ 17.4 µM)	16 (≈ 17.4 µM)	64 (≈ 69.7 µM)	64 (≈ 69.7 µM)
CCCCCCCCCCCCCCC[C@H](N)C(=O)NCCCN[C@H](C(=O)O)[C@H](O[C@@H]1O[C@H](CN)[C@@H](O)[C@H]1O)[C@H]1O[C@@H](n2ccc(=O)[nH]c2=O)[C@H](O)[C@@H]1O	> 64	2.6	32 (≈ 41.4 µM)	32 (≈ 41.4 µM)	> 64	> 64
CCCCCCCCCCCCCCC[C@H](NC(C)=O)C(=O)NCCCN[C@H](C(=O)O)[C@H](O[C@@H]1O[C@H](CN)[C@@H](O)[C@H]1O)[C@H]1O[C@@H](n2ccc(=O)[nH]c2=O)[C@H](O)[C@@H]1O	64 (≈ 78.5 µM)	2.7	32 (≈ 39.3 µM)	32 (≈ 39.3 µM)	64 (≈ 78.5 µM)	> 64
CCCCCCCCCCCCCCC[C@H](NC(=O)c1ccccc1)C(=O)NCCCN[C@H](C(=O)O)[C@H](O[C@@H]1O[C@H](CN)[C@@H](O)[C@H]1O)[C@H]1O[C@@H](n2ccc(=O)[nH]c2=O)[C@H](O)[C@@H]1O	> 64	29.6	> 64	> 64	> 64	> 64
CCCCCCCCCCCCCCC[C@H](NC(=O)c1ccccn1)C(=O)NCCCN[C@H](C(=O)O)[C@H](O[C@@H]1O[C@H](CN)[C@@H](O)[C@H]1O)[C@H]1O[C@@H](n2ccc(=O)[nH]c2=O)[C@H](O)[C@@H]1O	> 64	6.4	> 64	64 (≈ 72.9 µM)	> 64	> 64
CCCCCCCCCCCCCCC[C@H](NC(=O)c1cccnc1)C(=O)NCCCN[C@H](C(=O)O)[C@H](O[C@@H]1O[C@H](CN)[C@@H](O)[C@H]1O)[C@H]1O[C@@H](n2ccc(=O)[nH]c2=O)[C@H](O)[C@@H]1O	> 64	9.6	> 64	64 (≈ 72.9 µM)	> 64	> 64
CCCCCCCCCCCCCCC[C@H](NC(=O)c1ccncc1)C(=O)NCCCN[C@H](C(=O)O)[C@H](O[C@@H]1O[C@H](CN)[C@@H](O)[C@H]1O)[C@H]1O[C@@H](n2ccc(=O)[nH]c2=O)[C@H](O)[C@@H]1O	> 64	8.1	> 64	64 (≈ 72.9 µM)	> 64	> 64
CCCCCCCCCCCCCCC[C@H](NC(=O)c1ccnnc1)C(=O)NCCCN[C@H](C(=O)O)[C@H](O[C@@H]1O[C@H](CN)[C@@H](O)[C@H]1O)[C@H]1O[C@@H](n2ccc(=O)[nH]c2=O)[C@H](O)[C@@H]1O	> 64	13.5	64 (≈ 72.8 µM)	64 (≈ 72.8 µM)	> 64	> 64
CCCCCCCCCCCCCCC[C@H](NC(=O)c1cnccn1)C(=O)NCCCN[C@H](C(=O)O)[C@H](O[C@@H]1O[C@H](CN)[C@@H](O)[C@H]1O)[C@H]1O[C@@H](n2ccc(=O)[nH]c2=O)[C@H](O)[C@@H]1O	> 64	33.1	> 64	64 (≈ 72.8 µM)	> 64	> 64
C[C@@H](O)[C@H]1C(=O)N2C(C(=O)O)=C(S[C@@H]3CN[C@H](CNS(N)(=O)=O)C3)[C@H](C)[C@H]12 [DORIPENEM]	0.5 (≈ 1.19 µM)	–	0.25 (≈ 0.595 µM)	0.063 (≈ 0.15 µM)	0.031 (≈ 0.0737 µM)	0.5 (≈ 1.19 µM)
